Key:
MCF7 = experiment: Antiproliferative activity against human MCF7 cells incubated for 72 hrs by MTT assay; type: functional, cell-based; conditions: MCF7, 72 h
Summary of the method: (§1)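 Cells seeded at 5 × 10^3/well and allowed to attach overnight, then washed with PBS. Compound diluted from 10 mM DMSO stock into medium (100 ng/mL HGF added for c-Met-expressing cells), in triplicate, 72 h at 37 °C. MTT added for 4 h, formazan dissolved in DMSO, absorbance read at 570 nm. Cell numbers taken from a standard curve; IC50 calculated.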

MDA-MB-231 = experiment: Antiproliferative activity against human MDA-MB-231 cells incubated for 72 hrs by MTT assay; type: functional, cell-based; conditions: MDA-MB-231, 72 h; summary of the method: as §1

| SMILES | IC50 (MCF7) [nM] | IC50 (MDA-MB-231) [nM] |
| --- | --- | --- |
| CC(=O)C1=C(O)C=C2Oc3c4c(c(C)c(O)c3[C@]2(C)C1=O)OC(c1cccc(Cl)c1)CC4=O (some centres not stated) | 6320 | 6410 |
| CC(=O)C1=C(O)C=C2Oc3c(C(=O)/C=C/c4cc(Cl)cc(Cl)c4)c(O)c(C)c(O)c3[C@]2(C)C1=O | 2440 | 2950 |
| CC(=O)C1=C(O)C=C2Oc3c(C(=O)/C=C/c4ccc(Cl)cc4)c(O)c(C)c(O)c3[C@]2(C)C1=O | 2100 | 2630 |
| CCCCOc1ccc(/C=C/C(=O)c2c(O)c(C)c(O)c3c2OC2=CC(O)=C(C(C)=O)C(=O)[C@]23C)cc1 | 530 | 620 |
| COc1ccc(/C=C/C(=O)c2c(O)c(C)c(O)c3c2OC2=CC(O)=C(C(C)=O)C(=O)[C@]23C)cc1 | 970 | 960 |
| CC(=O)C1=C(O)C=C2Oc3c(C(=O)/C=C/c4ccc(OCc5c(F)cccc5Cl)cc4)c(O)c(C)c(O)c3[C@]2(C)C1=O | 870 | 930 |
| CC(=O)C1=C(O)C=C2Oc3c(C(=O)CC(O)c4cc(Cl)cc(Cl)c4)c(O)c(C)c(O)c3[C@]2(C)C1=O (some centres not stated) | 5810 | 4440 |
| CC(=O)C1=C(O)C=C2Oc3c(C(=O)/C=C/c4ccc(-c5ccccc5)cc4)c(O)c(C)c(O)c3[C@]2(C)C1=O | 740 | 720 |
| CC(=O)C1=C(O)C=C2Oc3c4c(c(C)c(O)c3[C@]2(C)C1=O)OC(c1ccc(C(=O)O)cc1)CC4=O (some centres not stated) | 12800 | 14400 |
| CCOc1ccccc1/C=C/C(=O)c1c(O)c(C)c(O)c2c1OC1=CC(O)=C(C(C)=O)C(=O)[C@]12C | 2180 | 2030 |
| CC(=O)C1=C(O)C=C2Oc3c(C(=O)/C=C/c4ccc(Cl)cc4Cl)c(O)c(C)c(O)c3[C@]2(C)C1=O | 930 | 1360 |
| CC(=O)C1=C(O)C=C2Oc3c4c(c(C)c(O)c3[C@]2(C)C1=O)OC(c1ccccc1)CC4=O (some centres not stated) | 7260 | 8040 |
| CC(=O)C1=C(O)C=C2Oc3c(C(=O)CC(O)c4cc(C(F)(F)F)cc(C(F)(F)F)c4)c(O)c(C)c(O)c3[C@]2(C)C1=O (some centres not stated) | 5240 | 1560 |
| CCOc1ccc(/C=C/C(=O)c2c(O)c(C)c(O)c3c2OC2=CC(O)=C(C(C)=O)C(=O)[C@]23C)cc1 | 710 | 840 |
| CC(=O)C1=C(O)C=C2Oc3c(C(=O)/C=C/c4cccc(Cl)c4)c(O)c(C)c(O)c3[C@]2(C)C1=O | 2700 | 3920 |
| CC(=O)C1=C(O)C=C2Oc3c(C(=O)/C=C/c4c(F)cccc4F)c(O)c(C)c(O)c3[C@]2(C)C1=O | 1960 | 2380 |
| CC(=O)C1=C(O)C=C2Oc3c4c(c(C)c(O)c3[C@]2(C)C1=O)OC(c1ccc(Cl)cc1Cl)CC4=O (some centres not stated) | 3640 | 4010 |
| CC(=O)C1=C(O)C=C2Oc3c(C(=O)/C=C/c4ccc(-c5ccc(F)cc5)cc4)c(O)c(C)c(O)c3[C@]2(C)C1=O | 520 | 680 |
| CC(=O)C1=C(O)C=C2Oc3c4c(c(C)c(O)c3[C@]2(C)C1=O)OC(c1ccc(C(F)(F)F)cc1)CC4=O (some centres not stated) | 4770 | 3930 |
| COc1cc(/C=C/C(=O)c2c(O)c(C)c(O)c3c2OC2=CC(O)=C(C(C)=O)C(=O)[C@]23C)cc(OC)c1OC | 1220 | 1630 |
| CC(=O)C1=C(O)C=C2Oc3c(C(=O)/C=C/c4c(Cl)cccc4Cl)c(O)c(C)c(O)c3[C@]2(C)C1=O | 1530 | 5690 |
| CC(=O)C1=C(O)C=C2Oc3c(C(=O)/C=C/c4cc(F)cc(F)c4)c(O)c(C)c(O)c3[C@]2(C)C1=O | 1820 | 2090 |
| CC(=O)C1=C(O)C=C2Oc3c(C(=O)/C=C/c4ccc(OCCC(C)C)cc4)c(O)c(C)c(O)c3[C@]2(C)C1=O | 390 | 580 |
| CSc1ccc(/C=C/C(=O)c2c(O)c(C)c(O)c3c2OC2=CC(O)=C(C(C)=O)C(=O)[C@]23C)cc1 | 720 | 890 |
| CC(=O)C1=C(O)C=C2Oc3c4c(c(C)c(O)c3[C@]2(C)C1=O)OC(c1ccc(OCc2ccccc2)cc1)CC4=O (some centres not stated) | 6530 | 5710 |
| CC(=O)C1=C(O)C=C2Oc3c4c(c(C)c(O)c3[C@]2(C)C1=O)OC(c1ccc(OC(F)(F)F)cc1)CC4=O (some centres not stated) | 1510 | 1790 |

| SMILES | IC50 (MCF7) [nM] | IC50 (MDA-MB-231) [nM] |
| --- | --- | --- |
| CCOc1ccccc1C1CC(=O)c2c(c(C)c(O)c3c2OC2=CC(O)=C(C(C)=O)C(=O)[C@]23C)O1 (some centres not stated) | 5920 | 6130 |
| CC(=O)C1=C(O)C=C2Oc3c4c(c(C)c(O)c3[C@]2(C)C1=O)OC(c1ccc(OCc2ccc(F)cc2)cc1)CC4=O (some centres not stated) | 4320 | 5580 |
| CC(=O)C1=C(O)C=C2Oc3c4c(c(C)c(O)c3[C@]2(C)C1=O)OC(c1c(Cl)cccc1Cl)CC4=O (some centres not stated) | 4920 | 4310 |
| CC(=O)C1=C(O)C=C2Oc3c4c(c(C)c(O)c3[C@]2(C)C1=O)OC(c1ccc(F)cc1)CC4=O (some centres not stated) | 6220 | 6890 |
| CC(=O)C1=C(O)C=C2Oc3c(C(=O)/C=C/c4ccc(F)cc4)c(O)c(C)c(O)c3[C@]2(C)C1=O | 2980 | 3310 |
| CC(=O)C1=C(O)C=C2Oc3c(C(=O)/C=C/c4cc(C(F)(F)F)cc(C(F)(F)F)c4)c(O)c(C)c(O)c3[C@]2(C)C1=O | 910 | 720 |
| CC(=O)C1=C(O)C=C2Oc3c(C(=O)/C=C/c4ccc(Br)cc4)c(O)c(C)c(O)c3[C@]2(C)C1=O | 1130 | 1530 |
| CC(=O)C1=C(O)C=C2Oc3c4c(c(C)c(O)c3[C@]2(C)C1=O)OC(c1ccc(OCc2c(F)cccc2Cl)cc1)CC4=O (some centres not stated) | 3090 | 4420 |
| CC(=O)C1=C(O)C=C2Oc3c(C(=O)/C=C/c4ccccc4)c(O)c(C)c(O)c3[C@]2(C)C1=O | 4500 | 5100 |
| CCSc1ccc(/C=C/C(=O)c2c(O)c(C)c(O)c3c2OC2=CC(O)=C(C(C)=O)C(=O)[C@]23C)cc1 | 540 | 730 |
| CC(=O)C1=C(O)C=C2Oc3c(C(=O)/C=C/c4cccc(F)c4)c(O)c(C)c(O)c3[C@]2(C)C1=O | 3630 | 4790 |
| CCCCOc1ccc(C2CC(=O)c3c(c(C)c(O)c4c3OC3=CC(O)=C(C(C)=O)C(=O)[C@]34C)O2)cc1 (some centres not stated) | 2910 | 2230 |
| CC(=O)C1=C(O)C=C2Oc3c4c(c(C)c(O)c3[C@]2(C)C1=O)OC(c1ccc(C(C)(C)C)cc1)CC4=O (some centres not stated) | 3430 | 3650 |
| CC(=O)C1=C(O)C=C2Oc3c(C(=O)/C=C/c4ccc(OCc5ccccc5)cc4)c(O)c(C)c(O)c3[C@]2(C)C1=O | 1140 | 950 |
| CC(=O)C1=C(O)C=C2Oc3c(C(=O)/C=C/c4cccc(C(F)(F)F)c4)c(O)c(C)c(O)c3[C@]2(C)C1=O | 1230 | 1160 |
| COc1cccc(C2CC(=O)c3c(c(C)c(O)c4c3OC3=CC(O)=C(C(C)=O)C(=O)[C@]34C)O2)c1 (some centres not stated) | 3730 | 2940 |
| CC(=O)C1=C(O)C=C2Oc3c4c(c(C)c(O)c3[C@]2(C)C1=O)OC(c1ccc(C)cc1)CC4=O (some centres not stated) | 4210 | 5990 |
| CC(=O)C1=C(O)C=C2Oc3c(C(=O)/C=C/c4ccc(C)cc4)c(O)c(C)c(O)c3[C@]2(C)C1=O | 1330 | 1650 |
| CC(=O)C1=C(O)C=C2Oc3c(C(=O)/C=C/c4ccc(C(F)(F)F)cc4)c(O)c(C)c(O)c3[C@]2(C)C1=O | 730 | 710 |
| CC(=O)C1=C(O)C=C2Oc3c(C(=O)/C=C/c4ccc(C(C)(C)C)cc4)c(O)c(C)c(O)c3[C@]2(C)C1=O | 840 | 1030 |
| CC(=O)C1=C(O)C=C2Oc3c(C(=O)/C=C/c4ccc(OCc5ccc(F)cc5)cc4)c(O)c(C)c(O)c3[C@]2(C)C1=O | 750 | 910 |
| CCOc1ccc(C2CC(=O)c3c(c(C)c(O)c4c3OC3=CC(O)=C(C(C)=O)C(=O)[C@]34C)O2)cc1 (some centres not stated) | 3360 | 3680 |
| CC(=O)C1=C(O)C=C2Oc3c(C(=O)/C=C/c4ccccc4F)c(O)c(C)c(O)c3[C@]2(C)C1=O | 3740 | 3540 |
| CC(=O)C1=C(O)C=C2Oc3c(C(=O)/C=C/c4ccc(C(=O)O)cc4)c(O)c(C)c(O)c3[C@]2(C)C1=O | 9380 | 10600 |
| COc1cc(F)c(/C=C/C(=O)c2c(O)c(C)c(O)c3c2OC2=CC(O)=C(C(C)=O)C(=O)[C@]23C)cc1OC | 930 | 1150 |

— ChEMBL document CHEMBL5252537, “Usnic Acid Benzylidene Analogues as Potent Mechanistic Target of Rapamycin Inhibitors for the Control of Breast Malignancies” (J Nat Prod, 2017)
